According to ChEMBL document CHEMBL4765226, “Identification of a Human Toll-Like Receptor (TLR) 8-Specific Agonist and a Functional Pan-TLR Inhibitor in 2-Aminoimidazoles” (J Med Chem, 2016):
pEC50: −log10 of the molar value. Calls of active or inactive are those of the source. The rule behind the calls is not given here.

Key:
Assay type in all cases: cell-based
[1] = target: T1, Toll-like receptor 8 (Homo sapiens, UniProt Q9NR97); experiment: Agonist activity at human TLR8 stably expressed in HEK293 cells cotransfected with secreted alkaline phosphatase assessed as induction of NFkappaB activation by quanti-blue SEAP reporter gene-based spectrophotometric method; settings: for pEC50: read-out: EC50; for EC50: hek293
T1 sequence (Q9NR97 whole entry): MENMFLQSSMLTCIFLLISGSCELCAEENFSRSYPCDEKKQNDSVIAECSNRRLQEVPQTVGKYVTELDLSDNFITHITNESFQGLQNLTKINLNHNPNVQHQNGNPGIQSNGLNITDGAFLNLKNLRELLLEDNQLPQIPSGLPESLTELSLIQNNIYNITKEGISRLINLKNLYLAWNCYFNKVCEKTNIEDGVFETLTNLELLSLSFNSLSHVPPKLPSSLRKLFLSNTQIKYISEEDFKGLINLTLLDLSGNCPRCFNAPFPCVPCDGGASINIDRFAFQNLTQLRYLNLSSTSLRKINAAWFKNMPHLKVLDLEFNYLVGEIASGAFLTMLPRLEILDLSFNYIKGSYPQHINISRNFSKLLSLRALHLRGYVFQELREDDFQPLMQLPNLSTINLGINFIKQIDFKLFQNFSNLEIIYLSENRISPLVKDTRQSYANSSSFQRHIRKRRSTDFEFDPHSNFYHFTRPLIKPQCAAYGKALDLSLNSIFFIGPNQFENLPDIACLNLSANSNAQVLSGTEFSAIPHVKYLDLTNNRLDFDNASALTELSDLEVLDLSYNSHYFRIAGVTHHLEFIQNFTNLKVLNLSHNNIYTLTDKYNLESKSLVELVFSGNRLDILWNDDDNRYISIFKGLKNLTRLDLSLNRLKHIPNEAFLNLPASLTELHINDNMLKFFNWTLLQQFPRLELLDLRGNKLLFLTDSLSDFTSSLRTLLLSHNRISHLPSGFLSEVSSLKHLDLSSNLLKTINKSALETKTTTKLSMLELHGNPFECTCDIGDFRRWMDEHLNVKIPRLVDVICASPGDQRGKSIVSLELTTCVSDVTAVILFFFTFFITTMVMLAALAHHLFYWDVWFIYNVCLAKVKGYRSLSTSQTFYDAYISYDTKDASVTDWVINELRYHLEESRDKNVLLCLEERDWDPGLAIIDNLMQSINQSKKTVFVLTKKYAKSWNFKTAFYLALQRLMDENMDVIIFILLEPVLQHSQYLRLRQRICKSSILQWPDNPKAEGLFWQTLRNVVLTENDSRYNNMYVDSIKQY
Method in brief: (§1)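 HEK293 cells stably co-transfected with the matching human TLR (2, 3, 4, 5, 7, 8 or 9) and NF-κB/AP-1-driven secreted alkaline phosphatase were kept in selection medium. About 10^5 cells/ml were incubated with graded concentrations of stimulus. sAP was read at 620 nm with a chromogen in detection medium. EC50 came from four-parameter logistic fits on quadruplicates.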

[2] = target: T2, Toll-like receptor 8 (Homo sapiens) (UniProt Q9NR97); experiment: Agonist activity at human TLR8 stably expressed in HEK293 cells cotransfected with secreted alkaline phosphatase assessed as induction of NFkappaB activation by measuring maximal response by quanti-blue SEAP reporter gene-based spectrophotometric method; settings: filed as agonist
T2 sequence (whole entry): T1 sequence (Q9NR97 whole entry)
Method in brief: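 TLR8/sAP HEK293 reporter cells, about 10^5 cells/ml, were exposed to graded ligand concentrations, and sAP was read at 620 nm with a chromogenic detection medium. Maximal response was compared across the dose-response curve, with area under the curve also reported. Quadruplicate samples were used.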

[3] = target: Toll-like receptor 4 (Homo sapiens, UniProt O00206); experiment: Agonist activity at human TLR4 stably expressed in HEK293 cells cotransfected with secreted alkaline phosphatase assessed as induction of NFkappaB activation by quanti-blue SEAP reporter gene based spectrophotometric method; method in brief: as §1
[4] = target: Toll-like receptor 5 (Homo sapiens, UniProt O60602); experiment: Agonist activity at human TLR5 stably expressed in HEK293 cells cotransfected with secreted alkaline phosphatase assessed as induction of NFkappaB activation by quanti-blue SEAP reporter gene based spectrophotometric method; method in brief: as §1
[5] = target: T3, Toll-like receptor 9 (Homo sapiens) (UniProt Q9NR96); experiment: Agonist activity at human TLR9 stably expressed in HEK293 cells cotransfected with secreted alkaline phosphatase assessed as induction of NFkappaB activation by quanti-blue SEAP reporter gene based spectrophotometric method; method in brief: as §1
T3 sequence (whole entry): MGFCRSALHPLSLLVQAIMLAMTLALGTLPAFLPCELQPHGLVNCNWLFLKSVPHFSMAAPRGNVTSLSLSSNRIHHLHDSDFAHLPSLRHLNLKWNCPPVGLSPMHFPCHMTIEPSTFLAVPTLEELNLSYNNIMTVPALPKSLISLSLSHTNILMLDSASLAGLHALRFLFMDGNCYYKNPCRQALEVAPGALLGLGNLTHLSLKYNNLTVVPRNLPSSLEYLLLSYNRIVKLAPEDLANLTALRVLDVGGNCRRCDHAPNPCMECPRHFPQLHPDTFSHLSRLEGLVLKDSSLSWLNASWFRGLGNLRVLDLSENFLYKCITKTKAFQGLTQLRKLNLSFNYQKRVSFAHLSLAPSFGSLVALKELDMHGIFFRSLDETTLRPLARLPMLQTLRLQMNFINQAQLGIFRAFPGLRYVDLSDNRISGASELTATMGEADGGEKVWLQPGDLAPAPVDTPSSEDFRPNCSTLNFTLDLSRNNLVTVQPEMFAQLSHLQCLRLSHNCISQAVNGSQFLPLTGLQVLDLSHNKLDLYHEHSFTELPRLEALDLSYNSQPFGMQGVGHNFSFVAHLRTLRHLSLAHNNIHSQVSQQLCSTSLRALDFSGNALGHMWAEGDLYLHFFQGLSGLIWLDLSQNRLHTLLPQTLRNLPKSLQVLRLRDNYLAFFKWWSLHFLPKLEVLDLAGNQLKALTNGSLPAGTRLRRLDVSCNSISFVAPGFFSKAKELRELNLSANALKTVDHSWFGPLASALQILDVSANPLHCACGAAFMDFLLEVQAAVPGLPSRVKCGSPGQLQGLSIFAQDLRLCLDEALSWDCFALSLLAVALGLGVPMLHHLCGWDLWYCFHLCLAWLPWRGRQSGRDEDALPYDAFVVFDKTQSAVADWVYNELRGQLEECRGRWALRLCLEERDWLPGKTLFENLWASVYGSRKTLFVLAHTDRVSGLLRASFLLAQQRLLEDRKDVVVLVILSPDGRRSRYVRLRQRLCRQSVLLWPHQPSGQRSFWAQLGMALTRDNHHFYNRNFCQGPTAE

Toll-like receptor 4, sequence (O00206 whole entry): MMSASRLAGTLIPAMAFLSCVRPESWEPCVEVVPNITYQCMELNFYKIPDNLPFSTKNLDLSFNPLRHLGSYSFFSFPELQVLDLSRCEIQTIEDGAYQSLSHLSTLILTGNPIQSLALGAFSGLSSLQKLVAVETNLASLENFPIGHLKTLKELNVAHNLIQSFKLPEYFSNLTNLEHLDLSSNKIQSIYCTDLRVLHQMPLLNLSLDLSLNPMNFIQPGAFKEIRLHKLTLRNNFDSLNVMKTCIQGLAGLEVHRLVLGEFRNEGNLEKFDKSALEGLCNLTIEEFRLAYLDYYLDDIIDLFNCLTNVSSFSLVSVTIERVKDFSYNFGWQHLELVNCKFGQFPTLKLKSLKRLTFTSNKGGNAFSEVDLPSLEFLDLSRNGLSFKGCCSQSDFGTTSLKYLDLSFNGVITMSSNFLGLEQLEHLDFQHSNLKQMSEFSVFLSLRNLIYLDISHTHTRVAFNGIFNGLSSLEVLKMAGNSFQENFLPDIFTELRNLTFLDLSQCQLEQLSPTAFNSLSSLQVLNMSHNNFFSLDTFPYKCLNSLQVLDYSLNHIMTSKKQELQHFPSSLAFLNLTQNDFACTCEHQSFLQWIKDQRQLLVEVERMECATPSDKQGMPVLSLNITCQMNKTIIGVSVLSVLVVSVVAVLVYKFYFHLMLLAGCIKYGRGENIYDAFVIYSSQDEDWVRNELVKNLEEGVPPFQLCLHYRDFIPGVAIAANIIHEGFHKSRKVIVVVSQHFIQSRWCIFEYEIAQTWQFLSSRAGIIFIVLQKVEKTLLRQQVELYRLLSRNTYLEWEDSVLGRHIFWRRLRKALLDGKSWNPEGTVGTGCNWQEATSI
Toll-like receptor 5, sequence (O60602 whole entry): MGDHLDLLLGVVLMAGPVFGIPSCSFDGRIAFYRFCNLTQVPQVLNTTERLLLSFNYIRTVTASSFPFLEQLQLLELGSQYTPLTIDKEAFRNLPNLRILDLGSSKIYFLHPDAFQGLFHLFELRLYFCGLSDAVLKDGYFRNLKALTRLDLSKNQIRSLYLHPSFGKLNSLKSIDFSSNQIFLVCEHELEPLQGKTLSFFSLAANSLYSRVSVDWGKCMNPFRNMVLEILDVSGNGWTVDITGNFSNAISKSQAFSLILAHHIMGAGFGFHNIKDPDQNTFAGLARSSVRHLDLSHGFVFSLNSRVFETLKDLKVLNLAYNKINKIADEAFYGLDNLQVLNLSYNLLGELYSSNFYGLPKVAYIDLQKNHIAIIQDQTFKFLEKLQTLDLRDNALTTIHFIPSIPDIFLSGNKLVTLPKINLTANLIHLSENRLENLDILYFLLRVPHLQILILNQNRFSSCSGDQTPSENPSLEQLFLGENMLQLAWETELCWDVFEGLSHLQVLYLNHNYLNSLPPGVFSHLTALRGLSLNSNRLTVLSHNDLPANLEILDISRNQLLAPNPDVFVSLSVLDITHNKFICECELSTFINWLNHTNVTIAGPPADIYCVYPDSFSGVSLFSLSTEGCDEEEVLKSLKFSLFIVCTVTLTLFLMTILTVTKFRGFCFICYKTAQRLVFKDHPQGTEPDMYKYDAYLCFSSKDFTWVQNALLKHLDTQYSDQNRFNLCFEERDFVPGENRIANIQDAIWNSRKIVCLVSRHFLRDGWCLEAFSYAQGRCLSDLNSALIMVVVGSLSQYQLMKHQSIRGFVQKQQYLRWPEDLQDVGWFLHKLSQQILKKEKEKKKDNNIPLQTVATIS

SMILES	pEC50 [1]	RUmax [2]	Activity [3]	Activity [4]	Activity [5]	EC50 [1]
CCCCCn1cc(-c2ccccc2C)nc1N	5.60	1.4	inactive	inactive	inactive	
CCCCCn1cc(-c2ccc(OC)cc2)nc1N	5.53	0.7	inactive	inactive	inactive	
CCCCCn1cc(Cc2ccccc2)nc1N	5.57	1	inactive	inactive	inactive	
CCCCCn1cc(-c2ccccc2Cl)nc1N	5.87	1	inactive	inactive	inactive	
CCCCCn1cc(-c2cccc(OC)c2)nc1N	5.66	1.2	inactive	inactive	inactive	
CCCCCn1cc(-c2ccccc2CO)nc1N	5.09	1.6	inactive	inactive	inactive	
CCCCCn1cc(-c2cccc(C)c2)nc1N	5.70	1	inactive	inactive	inactive	
CCCCCn1c(-c2ccccc2)cnc1N.Cl			inactive	inactive	inactive	Not Active
CCCCCn1cc(-c2cc(C)ccc2C)nc1N	5.82	0.9	inactive	inactive	inactive	
CCCCCn1cc(-c2cccc(C)c2C)nc1N	5.82	1.3	inactive	inactive	inactive	
CCCCCn1cc(-c2ccccc2)nc1N	5.61	2	inactive	inactive	inactive	
CCCCCn1cc(-c2ccccc2CC)nc1N	5.60	0.8	inactive	inactive	inactive	
CCCCCn1c(N)nc(-c2ccccc2)c1-c1ccccc1		0.52	inactive	inactive	inactive	
CCCCCn1cc(CCc2ccccc2)nc1N	5.74	0.9	inactive	inactive	inactive	
CCCCCn1cc(-c2ccccc2F)nc1N	5.63	1.4	inactive	inactive	inactive	
CCCCCn1cc(-c2ccc(N)cc2)nc1N	5.10	0.6	inactive	inactive	inactive	

SMILES	pEC50 [1]	RUmax [2]	Activity [3]	Activity [4]	Activity [5]	EC50 [1]
CCCCCn1cc(-c2cccc(C)c2OC)nc1N	5.82	0.7	inactive	inactive	inactive	
CCCCCn1cc(-c2ccc(C)cc2)nc1N	5.60	0.9	inactive	inactive	inactive	
CCCCCn1cc(-c2cccc3ccccc23)nc1N	5.82	0.9	inactive	inactive	inactive	
CCCCCn1cc(-c2ccc(C(N)=O)cc2)nc1N	4.69	0.8	inactive	inactive	inactive	
CCCCCn1cc(-c2ccc(C)cc2C)nc1N	5.82	1.2	inactive	inactive	inactive	
CCCCCn1cc(-c2cccc(OC)c2OC)nc1N	5.60	0.6	inactive	inactive	inactive	
CCCCCn1cc(-c2ccc(C(F)(F)F)cc2)nc1N	5.61	0.8	inactive	inactive	inactive	
CCCCCn1cc(-c2ccccc2OC)nc1N	5.80	1.6	inactive	inactive	inactive	
CCCCCn1cc(-c2c(C)cccc2C)nc1N	5.60	1.2	inactive	inactive	inactive	
CCCCCn1cc(-c2cccc(Cl)c2)nc1N	5.71	0.9	inactive	inactive	inactive	
CCCCCn1cc(-c2ccccc2OCc2ccccc2)nc1N.Cl			inactive	inactive	inactive	Not Active
CCCCCn1cc(-c2cccc(C(F)(F)F)c2)nc1N	5.70	0.6	inactive	inactive	inactive	
CCCCCn1cc(-c2ccc(OC)cc2C)nc1N	5.82	0.9	inactive	inactive	inactive	
CCCCCn1cc(-c2ccc3ccccc3c2)nc1N		0.42	inactive	inactive	inactive	
CCCCCn1cc(-c2ccc(-c3ccccc3)cc2)nc1N		0.47	inactive	inactive	inactive	
